According to ChEMBL document CHEMBL4393661, “PRODRUGS FOR NITROREDUCTASE BASED CANCER THERAPY- 2: Novel amide/Ntr combinations targeting PC3 cancer cells” (Eur J Med Chem, 2019):

Assays:
PC-3 [1] = test: Cytotoxicity in human PC3 cells assessed as reduction in cell viability at 180 nM measured after 48 hrs by SRB assay; type: cell-based; details: pc-3, 48 h, 0.18 µM
Method in brief: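 They were exposed for 48 h to prodrug alone at 180 nM final, without enzyme or NADH, with 25 mM Tris-HCl as vehicle control. Cells were fixed with 12.5% TCA for 1 h at 4 °C, stained with 0.4% SRB and read at 492 nm as % cell survival, in triplicate.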

[2] = Cytotoxicity against human Hep3B cells assessed as cell viability at 9 to 150 uM measured after 48 hrs by MTT assay relative to control; type: cell-based, Hep 3B2; details: read-out: Activity
Method in brief: (§1)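 Hep3B and HUVEC cells were grown in high-glucose medium with 10% heat-inactivated FBS and 2 mM glutamine at 37 °C in 5% CO2. Cells were seeded at 5x10^4 per well and left 24 h to attach. They were then exposed for 48 h to 150, 75, 39, 19 and 9 µM, with 1% DMSO as vehicle control. Viability was read by MTT at 550 nm as (OD sample/OD control)×100.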

[3] = Solubility of the compound in 15% DMSO; type: physicochemical
[4] = Cytotoxicity against human PC3 cells assessed as cell viability at 9 to 150 uM measured after 48 hrs by MTT assay relative to control; type: cell-based, PC-3; details: read-out: Activity
Method in brief: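 They were treated for 48 h at 9, 18, 39, 78 and 150 µM, with 1% DMSO as vehicle control. Viability was read by MTT at 550 nm.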

Putative nitroreductase [5] = molecular target: T1, Putative nitroreductase (Staphylococcus saprophyticus subsp. saprophyticus (strain ATCC 15305 / DSM20229 / NCIMB 8711 / NCTC 7292 / S-41), UniProt Q4A0P1); test: Substrate activity at Staphylococcus saprophyticus nitroreductase expressed in Escherichia coli assessed as retention time […] at 100 uM by HPLC analysis (0 to 5 mins at 20 % ACN, 15 to 22 min at 80% ACN, 27-32 AT 20% ACN); type: ADME
T1 sequence (Q4A0P1 whole entry): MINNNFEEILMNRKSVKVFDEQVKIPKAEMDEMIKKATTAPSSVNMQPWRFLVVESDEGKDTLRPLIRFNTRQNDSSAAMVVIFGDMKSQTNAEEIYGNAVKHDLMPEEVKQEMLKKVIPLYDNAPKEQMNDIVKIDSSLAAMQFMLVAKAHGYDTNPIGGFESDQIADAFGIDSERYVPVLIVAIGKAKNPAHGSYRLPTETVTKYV

Putative nitroreductase [6] = molecular target: T1, Putative nitroreductase; test: Substrate activity at Staphylococcus saprophyticus nitroreductase expressed in Escherichia coli assessed as retention time in the presence of NADPH at 100 uM by HPLC analysis (0 to 5 mins at 20% ACN, 25 to 35 min at 80% ACN, 40 to 45 min at 20% ACN); type: ADME
PC-3 [7] = test: Cytotoxicity against human PC3 cells assessed as reduction in cell viability measured after 48 hrs in presence of Staphylococcus saprophyticus nitroreductase and NADH by SRB assay; type: cell-based; details: PC-3, 48 h
Method in brief: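 Prodrug at 180, 18 or 1.8 nM was premixed with Ssap-NtrB (31 µg/mL final) and NADH (600 µM final; 900 µM for CB1954) in 25 mM Tris-HCl pH 7.5, then added for 48 h under aerobic conditions. Cells were fixed with 12.5% TCA, stained with SRB and read at 492 nm, in triplicate.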

[8] = Cytotoxicity against human HUVEC cells assessed as cell viability at 9 to 150 uM measured after 48 hrs by MTT assay relative to control; type: cell-based; details: read-out: Activity; method in brief: as §1
[9] = molecular target: T2, Staphylococcus saprophyticus nitroreductase (Staphylococcus saprophyticus subsp. saprophyticus (strain ATCC 15305 / DSM20229 / NCIMB 8711 / NCTC 7292 / S-41), UniProt Q4A0P1); test: Substrate activity at Staphylococcus saprophyticus nitroreductase expressed in Escherichia coli assessed as half life […] at 100 uM by HPLC analysis (0 to 5 mins at 20% ACN, 25 to 35 min at 80% ACN, 40 to 45 min at 20% ACN); type: ADME
T2 sequence (Q4A0P1 whole entry): T1 sequence (Q4A0P1 whole entry)

[10] = molecular target: T2, Staphylococcus saprophyticus nitroreductase; test: Substrate activity at Staphylococcus saprophyticus nitroreductase expressed in Escherichia coli assessed as half life […] at 100 uM by HPLC analysis (0 to 5 mins at 20 % ACN, 15 to 22 min at 80% ACN, 27-32 AT 20% ACN); type: ADME
Putative nitroreductase [11] = molecular target: T1, Putative nitroreductase; test: Substrate activity at Staphylococcus saprophyticus nitroreductase expressed in Escherichia coli assessed as retention time […] at 111 uM by HPLC analysis (0 to 5 mins at 20 % ACN, 15 to 22 min at 80% ACN, 27-32 AT 20% ACN); type: ADME
Putative nitroreductase [12] = molecular target: T1, Putative nitroreductase; test: Substrate activity at Staphylococcus saprophyticus nitroreductase expressed in Escherichia coli assessed as retention time in the presence of NADPH at 111 uM by HPLC analysis (0 to 5 mins at 20% ACN, 25 to 35 min at 80% ACN, 40 to 45 min at 20% ACN); type: ADME
[13] = molecular target: T2, Staphylococcus saprophyticus nitroreductase; test: Substrate activity at Staphylococcus saprophyticus nitroreductase expressed in Escherichia coli assessed as half life in the presence of NADPH at 111 uM by HPLC analysis (0 to 5 mins at 20% ACN, 25 to 35 min at 80% ACN, 40 to 45 min at 20% ACN); type: ADME
Hep 3B2 = test: Cytotoxicity against human Hep3B cells assessed as reduction in cell viability measured after 48 hrs by MTT assay; type: cell-based; method in brief: as §1
Putative nitroreductase [14] = molecular target: T1, Putative nitroreductase; test: Prodrug conversion assessed Staphylococcus saprophyticus nitroreductase expressed in Escherichia coli-mediated PP (4-(hydroxyamino)phenyl)(piperidin-1-yl)methanone metabolite formation by measuring retention time of metabolite at 100 uM incubated for 15 mins by HPLC analysis; type: ADME; details: 0.25 h
Method in brief: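 Recombinant Ssap-NtrB, Ni-column purified, was used at 2.5 µg/mL. Substrate at 100 µM was reacted with 200 µM NADH in 25 mM Tris/Cl pH 7.5 with 10% DMSO at 25 °C for 15 min. The reaction was stopped 1:1 with cold acetonitrile and run on C18 RP-HPLC at 1 mL/min with a 20–80% ACN gradient. Peaks were detected at 254 and 340 nm.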

[15] = molecular target: T2, Staphylococcus saprophyticus nitroreductase; test: Substrate activity at Staphylococcus saprophyticus nitroreductase expressed in Escherichia coli assessed as half life […] at 150 uM by HPLC analysis (0 to 5 mins at 20 % ACN, 15 to 22 min at 80% ACN, 27-32 AT 20% ACN); type: ADME
Putative nitroreductase [16] = molecular target: T1, Putative nitroreductase; test: Substrate activity at Staphylococcus saprophyticus nitroreductase expressed in Escherichia coli assessed as retention time […] at 150 uM by HPLC analysis (0 to 5 mins at 20 % ACN, 15 to 22 min at 80% ACN, 27-32 AT 20% ACN); type: ADME

Row | Structure (SMILES) | Activity (PC-3 [1]) | viability at 48 h, up to 150 µM [2] | solubility [3] | viability at 48 h, up to 150 µM [4] | Retention_time (Putative nitroreductase [5]) | Retention_time (Putative nitroreductase [6]) | IC50 (PC-3 [7]) | viability at 48 h, up to 150 µM [8] | half-life at 100 µM [9] | half-life [10] | Retention_time (Putative nitroreductase [11]) | Retention_time (Putative nitroreductase [12]) | half-life [13] | IC50 (Hep 3B2) | Retention time (Putative nitroreductase [14]) | half-life [15] | Retention_time (Putative nitroreductase [16])
1 | NC(=O)c1cc(N2CC2)c([N+](=O)[O-])cc1[N+](=O)[O-] [TRETAZICAR] | Non-Toxic | – | – | – | – | – | – | – | – | – | – | – | – | – | – | – | –
2 | O=C(NCCNC(=O)c1ccc([N+](=O)[O-])cc1)c1ccc([N+](=O)[O-])cc1 | Non-Toxic | 51 to 80% | Soluble | > 80% | 18.65 min | 17.86 min | 31.1 nM | > 80% | < 2.54 h | < 1.2 h | – | – | – | – | – | – | –
3 | CCCCN(CCCC)c1c([N+](=O)[O-])cc(C(=O)Nc2ccc([N+](=O)[O-])cc2)cc1[N+](=O)[O-] | – | < 50% | – | < 50% | – | – | – | < 50% | – | – | 26.5 min | 31.96 min | < 1.56 h | 30900 nM | – | – | –
4 | O=C(Nc1ccccc1NC(=O)c1ccc([N+](=O)[O-])cc1)c1ccc([N+](=O)[O-])cc1 | Non-Toxic | > 80% | Soluble | > 80% | 21.38 min | 22.08 min | 14.3 nM | > 80% | < 3.2 h | – | – | – | – | – | – | – | –
5 | O=C(c1ccc([N+](=O)[O-])cc1)N1CCN(C(=O)c2ccc([N+](=O)[O-])cc2)CC1 | Non-Toxic | > 80% | Soluble | 51 to 80% | 17.28 min | 17.6 min | 18 nM | > 80% | < 1.42 h | – | – | – | – | – | – | – | –
6 | O=C(Nc1ccc(NC(=O)c2ccc([N+](=O)[O-])cc2)cc1)c1ccc([N+](=O)[O-])cc1 | – | 51 to 80% | Soluble | > 80% | 16.61 min | – | – | > 80% | – | – | – | – | – | – | – | – | –
7 | O=C(c1ccc([N+](=O)[O-])cc1)N1CCOCC1 | Non-Toxic | > 80% | Soluble | > 80% | 15.17 min | – | 1.81 nM | > 80% | – | < 0.25 h | – | – | – | – | 16 min | – | –
8 | CC(=O)Nc1cc([N+](=O)[O-])cc([N+](=O)[O-])c1 | Non-Toxic | > 80% | – | > 80% | – | – | 10700 nM | > 80% | – | – | – | – | – | – | – | < 6 min | 14.4 min
9 | O=C(Nc1cccc(NC(=O)c2ccc([N+](=O)[O-])cc2)c1)c1ccc([N+](=O)[O-])cc1 | Non-Toxic | > 80% | Soluble | > 80% | 21.88 min | 21.98 min | 33.4 nM | > 80% | – | – | – | – | – | – | – | – | –
